In ChEMBL document CHEMBL1124947, “Cationic antiprotozoal drugs. Trypanocidal activity of 2-(4'-formylphenyl)imidazo[1,2-a]pyridinium guanylhydrazones and related derivatives of quaternary heteroaromatic compounds” (J Med Chem, 1990):

Legend:
Assay type in all cases: functional
Mus musculus [1] = experiment: Trypanocidal Activity at I.C.E. value 0.52 when administered subcutaneously.
Method in brief: (§1)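 Blood-stage T. rhodesiense infection came from a standard inoculum lethal to all untreated mice. Drug was given by subcutaneous injection to groups of five mice. Survival beyond 30 days counted as cure. […] Sub-curative doses scored 0, and data were normalized at each dose.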

Mus musculus [2] = experiment: Trypanocidal Activity at I.C.E. value 0.57 when administered perorally.
Mus musculus [3] = experiment: Trypanocidal Activity at I.C.E. value 0.45 when administered subcutaneously.; method in brief: as §1
[4] = tested on: Trypanosoma brucei rhodesiense; experiment: In Vitro measurement of inhibition of leucine uptake in cell culture of Trypanosoma rhodesiense; conditions: read-out: ID50 (the source's name)
Method in brief: (§2)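 Trypanosomes harvested from infected rats, cultured 3 h with several concentrations of drug, usually 0.1–100 µg/mL. Radiolabeled L-leucine uptake measured. ID50 is the concentration in µg/mL giving 50% inhibition of incorporation.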

[5] = tested on: Trypanosoma brucei rhodesiense; experiment: In Vitro measurement of inhibition of thymidine uptake in cell culture of Trypanosoma rhodesiense; conditions: read-out: ID50 (the source's name)
Method in brief: (§3)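 Parasites harvested from infected rats and incubated 3 h across a drug concentration series, usually 0.1–100 µg/mL. Incorporation of radiolabeled thymidine measured. ID50 is the concentration (µg/mL) producing 50% inhibition.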

Mus musculus [6] = experiment: Trypanocidal Activity at I.C.E. value 0.38 when administered subcutaneously.; method in brief: as §1
Mus musculus [7] = experiment: Trypanocidal Activity at I.C.E. value 0.57 when administered subcutaneously.
Method in brief: (§4)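 Mice, in groups of five per dose, were given a standard inoculum of blood-stage T. rhodesiense that is lethal to all untreated controls, then dosed subcutaneously. Usually 11 dose levels were used (2^n × 0.42 mg/kg).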

Mus musculus [8] = experiment: Trypanocidal Activity at I.C.E. value 0.36 when administered subcutaneously.
Mus musculus [9] = experiment: Trypanocidal Activity at I.C.E. value 0.71 when administered subcutaneously.; method in brief: as §4
Mus musculus [10] = experiment: Trypanocidal Activity at I.C.E. value 0.32 when administered subcutaneously.; method in brief: as §1
Mus musculus [11] = experiment: Trypanocidal Activity at I.C.E. value 0.29 when administered subcutaneously.; method in brief: as §1
Mus musculus [12] = experiment: Trypanocidal Activity at I.C.E. value 0.65 when administered subcutaneously.; method in brief: as §4
Mus musculus [13] = experiment: Trypanocidal Activity at I.C.E. value 0.47 when administered subcutaneously.; method in brief: as §1
Mus musculus [14] = experiment: Trypanocidal Activity at I.C.E. value 0.17 when administered subcutaneously.
[15] = tested on: Trypanosoma brucei rhodesiense; experiment: In Vitro measurement of inhibition of thymidine uptake in cell culture of Trypanosoma rhodesiense.; conditions: read-out: ID50 (the source's name); method in brief: as §3
[16] = tested on: Trypanosoma brucei rhodesiense; experiment: In Vitro measurement of inhibition of Leucine uptake in cell culture of Trypanosoma rhodesiense.; conditions: read-out: ID50 (the source's name); method in brief: as §2
Mus musculus [17] = experiment: Trypanocidal Activity at I.C.E. value 0.44 when administered subcutaneously.; method in brief: as §1
Mus musculus [18] = experiment: Trypanocidal Activity at I.C.E. value 0.67 when administered subcutaneously.; method in brief: as §4
Mus musculus [19] = experiment: Trypanocidal Activity at I.C.E. value 0.34 when administered subcutaneously.; method in brief: as §1
Mus musculus [20] = experiment: Trypanocidal Activity at I.C.E. value 0.16 when administered subcutaneously.

Br.Cc1ccn2cc(COc3ccc(/C=N/NC(=N)N)cc3)[n+](C)c2c1.[Br-]
CD50 (Mus musculus [1]): 0.2 mg/kg | CD50 (Mus musculus [2]): 6.6 mg/kg

Br.Cc1c(-c2ccc(/C=N/NC(=N)N)cc2)[n+](C)c2ccccn12.[Br-]
CD50 (Mus musculus [3]): 0.2 mg/kg

Cc1ccc2n(c1)cc(-c1ccc(/C=N/Nc3nc(N)nc(N)n3)cc1)[n+]2C.[I-]
IC50 [4]: > 10 mg/L | IC50 [5]: 0.3 mg/L

C[n+]1c(COc2ccc(/C=N/Nc3nc[nH]n3)cc2)cn2ccccc21.[Br-]
IC50 [4]: > 10 mg/L | IC50 [5]: 0.5 mg/L

Br.C/N=C(/N/N=C/c1ccc(-c2cn3ccc(C)cc3[n+]2C)cc1)SC.[Br-]
CD50 (Mus musculus [6]): 26 mg/kg

Br.CCNC(=N)N/N=C/c1ccc(-c2cn3ccc(C)cc3[n+]2C)cc1.[Br-]
CD50 (Mus musculus [2]): 13 mg/kg | CD50 (Mus musculus [7]): 0.1 mg/kg

Br.C=CC[n+]1c(-c2ccc(/C=N/NC(=N)N)cc2)cn2ccccc21.[Br-]
CD50 (Mus musculus [8]): 0.4 mg/kg

Br.Cc1ccn2cc(-c3ccc(/C=N/NC(=N)NO)cc3)[n+](C)c2c1.[Br-]
CD50 (Mus musculus [9]): 0.2 mg/kg | IC50 [4]: 0.7 mg/L | IC50 [5]: 0.9 mg/L

Br.C/N=C(/NC)N/N=C/c1ccc(OCc2cn3c(C)cccc3[n+]2C)cc1.[Br-]
CD50 (Mus musculus [10]): 3.3 mg/kg

Br.C[n+]1c(-c2ccc(/C=N/NC(=N)N)cc2)c([N+](=O)[O-])n2ccccc21.[Br-]
CD50 (Mus musculus [11]): 3.3 mg/kg | IC50 [4]: 1.7 mg/L | IC50 [5]: 2.7 mg/L

C[n+]1c(-c2ccc(/C=N/NC(=N)N)cc2)cn2ccsc21.Cc1ccc(S(=O)(=O)O)cc1.Cc1ccc(S(=O)(=O)[O-])cc1
CD50 (Mus musculus [12]): 0.4 mg/kg | IC50 [4]: 1.3 mg/L | IC50 [5]: 1.4 mg/L

Br.Cn1cc[n+](C)c1/C=C/c1ccc(/C=N/NC(=N)NO)cc1.[Br-]
CD50 (Mus musculus [13]): 0.8 mg/kg

Cc1ccc(S(=O)(=O)O)cc1.Cc1ccc(S(=O)(=O)[O-])cc1.Cc1cccc2n1cc(/C=N/NC(=N)NO)[n+]2C
CD50 (Mus musculus [14]): 106 mg/kg

Br.Cn1c(COc2ccc(/C=N/NC3=NCCCN3)cc2)[n+](C)c2ccccc21.[Br-]
CD50 (Mus musculus [1]): 1.6 mg/kg | CD50 (Mus musculus [2]): 6.6 mg/kg | IC50 [4]: > 10 mg/L | IC50 [5]: 4.4 mg/L

Cc1ccc(S(=O)(=O)[O-])cc1.Cn1cc[n+](C)c1/C=C/c1ccc(/C=N/NC(=O)c2ccc(N)cc2)cc1
CD50 (Mus musculus [10]): 26 mg/kg

Br.Cc1c(-c2ccc(/C=N/NC(=N)N3CCCC3)cc2)[n+](C)c2ccccn12.[Br-]
CD50 (Mus musculus [13]): 0.2 mg/kg

Br.C[n+]1c(-c2ccc(/C=N/NC(=N)NCCN3CCOCC3)cc2)cn2ccccc21.[Br-]
CD50 (Mus musculus [6]): 0.8 mg/kg | IC50 [15]: 2.3 mg/L | IC50 [16]: 11.7 mg/L

CC(=O)Nc1ccc(-c2cn3ccc4ccccc4c3[n+]2C)cc1.[Br-]
IC50 [4]: 5.2 mg/L | CD50 (Mus musculus [14]): 212 mg/kg | IC50 [5]: 3.2 mg/L

Br.C[n+]1c(-c2ccc(/C=N/NC3=NCCN3)cc2)cn2c1CCCC2.[Br-]
CD50 (Mus musculus [17]): 0.4 mg/kg

Br.Cc1ccn2cc(-c3ccc(/C=N/NC4=NCCCN4)cc3)[n+](C)c2c1.[Br-]
CD50 (Mus musculus [2]): 6.6 mg/kg | IC50 [4]: 1.1 mg/L | CD50 (Mus musculus [18]): 0.1 mg/kg | IC50 [5]: 0.7 mg/L

Br.C=CCNC(=N)N/N=C/c1ccc(-c2cn3ccccc3[n+]2C)cc1.[Br-]
CD50 (Mus musculus [12]): 0.2 mg/kg

Br.C/N=C(\NC)N/N=C/c1ccc(OCc2n(C)c3ccccc3[n+]2C)cc1.[Br-]
CD50 (Mus musculus [19]): 3.3 mg/kg

Cc1ccc2n(c1)cc(-c1ccc(C(=N)NO)cc1)[n+]2C.[Cl-]
CD50 (Mus musculus [20]): 106 mg/kg

Br.C[n+]1c(COc2ccc(/C=N/NC(=N)NO)cc2)cn2ccccc21.[Br-]
CD50 (Mus musculus [7]): 0.4 mg/kg

Br.C[n+]1c(-c2ccc(/C=N/NC3=NCCCN3)cc2)cn2ccsc21.[Br-]
CD50 (Mus musculus [13]): 0.2 mg/kg

C[n+]1cscc1COc1ccc(/C=N/NC(=N)N2CCCC2)cc1.Cc1ccc(S(=O)(=O)O)cc1.Cc1ccc(S(=O)(=O)[O-])cc1
IC50 [4]: 0.7 mg/L | CD50 (Mus musculus [20]): 13 mg/kg | IC50 [5]: 2.2 mg/L

Br.C[n+]1c(COc2ccc(/C=N/NC(=N)N)cc2)cn2ccccc21.[Br-]
CD50 (Mus musculus [13]): 0.1 mg/kg | IC50 [4]: 0.9 mg/L | IC50 [5]: 0.8 mg/L

Cc1ccc(S(=O)(=O)[O-])cc1.Cc1cccc2n1cc(-c1ccc(COc3ccc(/C=N/NC(=O)c4ccc(N)cc4)cc3)cc1)[n+]2C
CD50 (Mus musculus [17]): 13 mg/kg

Br.C[n+]1c(-c2ccc(/C=N/NC3=NCCN3)cc2)c(Br)n2ccccc21.[Br-]
IC50 [4]: 0.7 mg/L | CD50 (Mus musculus [14]): 3.3 mg/kg | IC50 [5]: 0.7 mg/L

C[n+]1c(-c2ccc(C(=N)NO)cc2)cn2ccccc21.[Cl-]
CD50 (Mus musculus [11]): 53 mg/kg

Br.CCNC(=N)N/N=C/c1ccc(OCc2cn3c(C)cccc3[n+]2C)cc1.[Br-]
CD50 (Mus musculus [1]): 0.4 mg/kg

Br.CC(Cc1ccncc1)NC(=N)N/N=C/c1ccc(-c2cn3ccccc3[n+]2C)cc1.[Br-] (configuration not stated)
CD50 (Mus musculus [6]): 0.8 mg/kg

Br.COc1ccc2n(c1)cc(-c1ccc(/C=N/NC(=N)SC)cc1)[n+]2C.[Br-]
CD50 (Mus musculus [13]): 13 mg/kg

Br.Cc1ccc2n(c1)cc(/C=C/c1ccc(/C=N/NC(=N)N)cc1)[n+]2C.[Br-]
CD50 (Mus musculus [12]): 0.8 mg/kg

Br.Cc1ccn2cc(COc3ccc(/C=N/NC(=N)N4CCCC4)cc3)[n+](C)c2c1.[Br-]
CD50 (Mus musculus [10]): 0.4 mg/kg

Br.CC/N=C(\NCC)N/N=C/c1ccc(/C=C/c2cn3c(C)cccc3[n+]2C)cc1.[Br-]
CD50 (Mus musculus [12]): 0.4 mg/kg

C[n+]1c(-c2ccc(/C=N/NC(=O)c3ccc(N)cc3)cc2)cn2ccccc21.Cc1ccc(S(=O)(=O)[O-])cc1
CD50 (Mus musculus [7]): 0.8 mg/kg

C[n+]1c(COc2ccc(/C=N/NC(=N)N)cc2)cn2cc(C(F)(F)F)ccc21.Cc1ccc(S(=O)(=O)O)cc1.Cc1ccc(S(=O)(=O)[O-])cc1
CD50 (Mus musculus [18]): 6.6 mg/kg

Br.Cc1ccc2n(c1)cc(-c1ccc(/C=N/NC(=N)N3CCOCC3)cc1)[n+]2C.[Br-]
CD50 (Mus musculus [13]): 0.8 mg/kg

Br.CC(Cc1c[nH]cn1)NC(=N)N/N=C/c1ccc(-c2cn3ccccc3[n+]2C)cc1.[Br-] (configuration not stated)
CD50 (Mus musculus [6]): 1.6 mg/kg

Br.CCS(=O)(=O)c1ccc2n(c1)cc(-c1ccc(/C=N/NC(=N)N)cc1)[n+]2C.[Br-]
CD50 (Mus musculus [18]): 0.8 mg/kg

Cc1ccc2n(c1)cc(-c1ccc(/C=N/Nc3cc(N)[nH]n3)cc1)[n+]2C.[Br-]
CD50 (Mus musculus [11]): 26 mg/kg | IC50 [4]: > 10 mg/L | IC50 [5]: > 10 mg/L

Br.CSC(=N)N/N=C/c1ccc(OCc2cn3ccccc3[n+]2C)cc1.[Br-]
IC50 [4]: 3.3 mg/L | CD50 (Mus musculus [17]): 26 mg/kg | IC50 [5]: 4.6 mg/L

Br.C[n+]1c(-c2ccc(/C=N/NC3=NCCN3)cc2)cn2ccsc21.[Br-]
IC50 [4]: 0.8 mg/L | CD50 (Mus musculus [17]): 0.8 mg/kg | IC50 [5]: 0.6 mg/L

Br.CCNC(=N)N/N=C/c1ccc(OCc2cn3cc(C)ccc3[n+]2C)cc1.[Br-]
CD50 (Mus musculus [18]): 0.4 mg/kg

Br.CCSc1ccc2n(c1)cc(-c1ccc(/C=N/NC(=N)SC)cc1)[n+]2C.[Br-]
CD50 (Mus musculus [20]): 106 mg/kg

Br.C[n+]1c(-c2ccc(/C=N/NC(=N)N3CCCCC3)cc2)cn2ccccc21.[Br-]
CD50 (Mus musculus [17]): 0.8 mg/kg

C[n+]1c(-c2ccc(C(N)=S)cc2)cn2ccccc21.Cc1ccc(S(=O)(=O)[O-])cc1
CD50 (Mus musculus [19]): 53 mg/kg

Cc1ccc(S(=O)(=O)N/N=C/c2ccc(-c3cn4ccccc4[n+]3C)cc2)cc1.[Br-]
CD50 (Mus musculus [14]): 53 mg/kg

Br.CC/N=C(\NCC)N/N=C/c1ccc(OCc2cn3cc(C)ccc3[n+]2C)cc1.[Br-]
CD50 (Mus musculus [8]): 1.6 mg/kg

C[n+]1c(-c2ccc(/C=N/NC(=N)NO)cc2)cn2ccsc21.Cc1ccc(S(=O)(=O)O)cc1.Cc1ccc(S(=O)(=O)[O-])cc1
CD50 (Mus musculus [1]): 0.8 mg/kg | IC50 [4]: 1.7 mg/L | IC50 [5]: 2 mg/L

Br.Cn1cc[n+](C)c1COc1ccc(/C=N/NC(=N)N)cc1.[Br-]
CD50 (Mus musculus [20]): 6.6 mg/kg

C[n+]1c(-c2ccc(/C=N/Nc3cc(N)[nH]n3)cc2)cn2ccccc21.[Br-]
CD50 (Mus musculus [11]): 13 mg/kg
